Square brackets hold non-standard residues; d marks the D form. Peptide text beside a SMILES is read from it. aThr = C[C@H](O)[C@H](N)C(=O)O
What follows are compounds tested against T1, Ribonucleoside-diphosphate reductase RR1 (Homo sapiens, UniProt P23921+P31350+Q7LG56) (assay: Inhibition of mammalian ribonucleotide reductase).
T1 sequence (P23921 whole entry): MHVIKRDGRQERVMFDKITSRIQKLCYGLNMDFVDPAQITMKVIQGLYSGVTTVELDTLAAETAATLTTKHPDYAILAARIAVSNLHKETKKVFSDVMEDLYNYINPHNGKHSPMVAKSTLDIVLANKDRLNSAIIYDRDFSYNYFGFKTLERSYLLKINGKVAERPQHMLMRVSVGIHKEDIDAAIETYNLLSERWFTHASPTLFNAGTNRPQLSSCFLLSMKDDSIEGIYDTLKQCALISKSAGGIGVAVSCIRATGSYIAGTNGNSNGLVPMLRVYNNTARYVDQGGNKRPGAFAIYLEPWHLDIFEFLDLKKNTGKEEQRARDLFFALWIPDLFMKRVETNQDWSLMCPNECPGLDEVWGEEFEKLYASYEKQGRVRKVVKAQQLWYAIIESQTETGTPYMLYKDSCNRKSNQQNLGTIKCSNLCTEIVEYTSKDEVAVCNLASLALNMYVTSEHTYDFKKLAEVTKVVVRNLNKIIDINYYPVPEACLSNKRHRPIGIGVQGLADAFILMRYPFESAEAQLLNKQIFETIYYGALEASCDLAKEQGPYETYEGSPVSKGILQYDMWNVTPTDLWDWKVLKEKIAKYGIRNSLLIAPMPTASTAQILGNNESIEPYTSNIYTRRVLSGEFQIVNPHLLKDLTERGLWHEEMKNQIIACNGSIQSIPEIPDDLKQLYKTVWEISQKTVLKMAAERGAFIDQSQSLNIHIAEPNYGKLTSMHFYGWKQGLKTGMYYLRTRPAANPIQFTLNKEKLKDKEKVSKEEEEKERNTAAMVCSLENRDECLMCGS
T1 sequence (Q7LG56 whole entry): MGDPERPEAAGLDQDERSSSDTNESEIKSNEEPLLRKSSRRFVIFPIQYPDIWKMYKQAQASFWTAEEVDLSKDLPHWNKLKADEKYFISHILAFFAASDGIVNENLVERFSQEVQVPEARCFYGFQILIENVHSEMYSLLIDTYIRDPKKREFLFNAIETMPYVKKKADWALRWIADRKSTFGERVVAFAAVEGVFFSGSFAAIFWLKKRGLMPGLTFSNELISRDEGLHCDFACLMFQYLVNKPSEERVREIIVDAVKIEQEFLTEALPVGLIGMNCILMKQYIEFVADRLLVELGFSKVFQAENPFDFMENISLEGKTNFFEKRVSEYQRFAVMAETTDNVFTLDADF
T1 sequence (P31350 whole entry): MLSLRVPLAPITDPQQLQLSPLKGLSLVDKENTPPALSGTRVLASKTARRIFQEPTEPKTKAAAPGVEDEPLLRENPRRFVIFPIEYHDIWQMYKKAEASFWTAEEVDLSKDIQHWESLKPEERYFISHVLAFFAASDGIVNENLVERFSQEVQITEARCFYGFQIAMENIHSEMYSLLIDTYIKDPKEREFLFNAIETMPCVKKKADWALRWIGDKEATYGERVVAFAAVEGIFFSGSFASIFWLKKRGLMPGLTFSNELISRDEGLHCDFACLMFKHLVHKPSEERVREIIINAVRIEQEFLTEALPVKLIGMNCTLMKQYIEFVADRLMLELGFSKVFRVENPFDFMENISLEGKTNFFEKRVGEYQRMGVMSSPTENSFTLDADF
Type: protein-complex assay
In short: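 Calf thymus R1 (1 μg) with cloned mouse R2 (2 μg) expressed in E. coli from pET-M2. CDP reduction was run at 35 °C with DTT as reductant. [³H]dCDP was separated on aminophenylboronate and counted by scintillation.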
With Ac-LDADF-OH the IC50 was over 400 µM.
In the case of CC(=O)N[C@H](C(=O)N[C@@H](CC(C)C)C(=O)N[C@@H](CC(=O)O)C(=O)N[C@@H](C)C(=O)N[C@@H](CC(=O)O)C(=O)N[C@@H](Cc1ccccc1)C(=O)O)[C@@H](C)O, the IC50 is reported as over 400 µM.
With H-FTLDADF-OH the IC50 was over 400 µM.
Ac-FTLDADL-OH gave an IC50 of over 400 µM.
Ac-LTLDADF-OH was tested, and the IC50 was over 400 µM.

These compounds were tested against Ribonucleoside-diphosphate reductase RR1 (Homo sapiens) (UniProt P23921+Q7LG56+P31350) (assay: Relative inhibitory potency against mammalian ribonucleotide reductase).
Type: protein-complex assay
With CC(=O)N[C@@H](Cc1ccc(N)cc1)C(=O)N[C@H](C(=O)N[C@@H](CC(C)C)C(=O)N[C@@H](CC(=O)O)C(=O)N[C@@H](C)C(=O)N[C@@H](CC(=O)O)C(=O)N[C@@H](Cc1ccccc1)C(=O)O)[C@H](C)O the RI was 10%.
CC(=O)N[C@@H](Cc1ccccc1)C(=O)N[C@H](C(=O)N[C@@H](CC(C)C)C(=O)N[C@@H](CC(N)=O)C(=O)N[C@@H](C)C(=O)N[C@@H](CC(=O)O)C(=O)N[C@@H](Cc1ccccc1)C(=O)O)[C@H](C)O showed an RI of 40%.
CC(=O)N[C@@H](Cc1ccccc1)C(=O)N[C@H](C(=O)N[C@@H](CC(C)C)C(=O)N[C@@H](CC(=O)O)C(=O)N[C@@H](C)C(=O)N[C@@H](CC(N)=O)C(=O)N[C@@H](Cc1ccccc1)C(=O)O)[C@H](C)O was tested, and the RI was 23%.
CC(=O)N[C@@H](Cc1ccccc1)C(=O)N[C@H](C(=O)N[C@@H](CC(C)C)C(=O)N[C@@H](CC(=O)O)C(=O)N[C@@H](C)C(=O)N[C@@H](CC(=O)O)C(=O)N[C@@H](Cc1ccccc1)C(=O)O)[C@H](C)O (Ac-F[aThr]LDADF-OH) gave an RI of 100%.
Compound CC(=O)N[C@@H](Cc1ccccc1)C(=O)N[C@H](C(=O)N[C@@H](CC(C)C)C(=O)N[C@@H](CC(=O)O)C(=O)N[C@@H](C)C(=O)N[C@@H](C)C(=O)N[C@@H](Cc1ccccc1)C(=O)O)[C@H](C)O has an RI of 28%.
Compound CC(C)C[C@H](NC(=O)[C@@H](NC(=O)[C@H](Cc1ccccc1)NC(=O)[C@@H](N)CO)[C@H](C)O)C(=O)N[C@@H](CC(=O)O)C(=O)N[C@@H](C)C(=O)N[C@@H](CC(=O)O)C(=O)N[C@@H](Cc1ccccc1)C(=O)O has an RI of 25%.
CC(=O)N[C@H](C(=O)N[C@@H](CC(C)C)C(=O)N[C@@H](CC(=O)O)C(=O)N[C@@H](C)C(=O)N[C@@H](CC(=O)O)C(=O)N[C@@H](Cc1ccccc1)C(=O)O)[C@H](C)O was tested, and the RI was under 3%.
CC(=O)N[C@@H](Cc1ccccc1)C(=O)N[C@H](C(=O)N[C@@H](C)C(=O)N[C@@H](CC(=O)O)C(=O)N[C@@H](C)C(=O)N[C@@H](CC(=O)O)C(=O)N[C@@H](Cc1ccccc1)C(=O)O)[C@H](C)O gave an RI of 4.9%.
CC(=O)N[C@@H](Cc1ccccc1)C(=O)N[C@H](C(=O)N[C@H](C(=O)N[C@@H](CC(=O)O)C(=O)N[C@@H](C)C(=O)N[C@@H](CC(=O)O)C(=O)N[C@@H](Cc1ccccc1)C(=O)O)C(C)C)[C@H](C)O showed an RI of 35%.
With CC(=O)N[C@@H](Cc1ccccc1)C(=O)N[C@H](C(=O)N[C@@H](CC(C)C)C(=O)N[C@@H](CC(=O)O)C(=O)N[C@@H](CC(=O)O)C(=O)N[C@@H](Cc1ccccc1)C(=O)O)[C@H](C)O the RI was 3%.
CC(=O)N[C@@H](Cc1ccccc1)C(=O)N[C@H](C(=O)N[C@@H](CC(C)C)C(=O)N[C@@H](CC(=O)O)C(=O)N[C@@H](Cc1ccccc1)C(=O)O)[C@H](C)O gave an RI of 2.5%.
For CC(=O)N[C@@H](Cc1ccccc1)C(=O)N[C@H](C(=O)N[C@@H](CC(C)C)C(=O)N[C@@H](CC(=O)O)C(=O)N[C@@H](C)C(=O)N[C@@H](CCC(=O)O)C(=O)N[C@@H](Cc1ccccc1)C(=O)O)[C@H](C)O, the RI was 1.7%.
Compound CC(=O)N[C@@H](CC(N)=O)C(=O)N[C@@H](CO)C(=O)N[C@@H](Cc1ccccc1)C(=O)N[C@H](C(=O)N[C@@H](CC(C)C)C(=O)N[C@@H](CC(=O)O)C(=O)N[C@@H](C)C(=O)N[C@@H](CC(=O)O)C(=O)N[C@@H](Cc1ccccc1)C(=O)O)[C@H](C)O has an RI of 100%.
Work on CC(=O)N[C@@H](Cc1ccccc1)C(=O)N[C@H](C(=O)N[C@@H](CC(C)C)C(=O)N[C@@H](CC(=O)O)C(=O)N[C@@H](C)C(=O)N[C@@H](CC(=O)O)C(=O)N[C@@H](Cc1ccccc1)C(=O)N[C@@H](C)C(=O)N[C@@H](C)C(=O)O)[C@H](C)O (Ac-F[aThr]LDADFAA-OH) yielded an RI of 2.1%.
CC(=O)N[C@@H](CC(C)C)C(=O)N[C@H](C(=O)N[C@@H](CC(C)C)C(=O)N[C@@H](CC(=O)O)C(=O)N[C@@H](C)C(=O)N[C@@H](CC(=O)O)C(=O)N[C@@H](Cc1ccccc1)C(=O)O)[C@H](C)O (Ac-L[aThr]LDADF-OH) showed an RI of under 3%.
For Ac-LDADF-OH, the RI was under 3%.
CC(=O)N[C@@H](Cc1ccccc1)C(=O)N[C@H](C(=O)N[C@@H](CC(C)C)C(=O)N[C@@H](CC(=O)O)C(=O)N[C@@H](C)C(=O)N[C@@H](CC(C)C)C(=O)N[C@@H](Cc1ccccc1)C(=O)O)[C@H](C)O gave an RI of 34%.
With CC(=O)N[C@@H](Cc1ccccc1)C(=O)N[C@H](C(=O)N[C@@H](CC(C)C)C(=O)N[C@@H](CC(=O)O)C(=O)N[C@@H](C)C(=O)N[C@@H](CC(=O)O)C(=O)N[C@@H](CC(C)C)C(=O)O)[C@H](C)O (Ac-F[aThr]LDADL-OH) the RI was under 3%.
For CC(=O)N[C@@H](CO)C(=O)N[C@@H](Cc1ccccc1)C(=O)N[C@H](C(=O)N[C@@H](CC(C)C)C(=O)N[C@@H](CC(=O)O)C(=O)N[C@@H](C)C(=O)N[C@@H](CC(=O)O)C(=O)N[C@@H](Cc1ccccc1)C(=O)O)[C@H](C)O, the RI was 100%.
Work on CC(C)C[C@H](NC(=O)[C@@H](NC(=O)[C@@H](N)Cc1ccccc1)[C@H](C)O)C(=O)N[C@@H](CC(=O)O)C(=O)N[C@@H](C)C(=O)N[C@@H](CC(=O)O)C(=O)N[C@@H](Cc1ccccc1)C(=O)O (H-F[aThr]LDADF-OH) yielded an RI of under 3%.
CC(=O)N[C@@H](Cc1ccccc1)C(=O)N[C@H](C(=O)N[C@@H](CC(C)C)C(=O)N[C@@H](CC(=O)O)C(=O)N[C@@H](CC(C)C)C(=O)N[C@@H](CC(=O)O)C(=O)N[C@@H](Cc1ccccc1)C(=O)O)[C@H](C)O was tested, and the RI was 35%.
In the case of CC(=O)N[C@@H](Cc1ccccc1)C(=O)N[C@H](C(=O)N[C@@H](Cc1ccccc1)C(=O)N[C@@H](CC(=O)O)C(=O)N[C@@H](C)C(=O)N[C@@H](CC(=O)O)C(=O)N[C@@H](Cc1ccccc1)C(=O)O)[C@H](C)O, the RI is reported as 18%.
CC(=O)N[C@@H](Cc1ccccc1)C(=O)N[C@H](C(=O)N[C@@H](CC(C)C)C(=O)N[C@@H](CC(=O)O)C(=O)NCC(=O)N[C@@H](CC(=O)O)C(=O)N[C@@H](Cc1ccccc1)C(=O)O)[C@H](C)O was tested, and the RI was 9%.
CC(=O)N[C@@H](Cc1ccccc1)C(=O)N[C@H](C(=O)N[C@@H](CC(C)C)C(=O)N[C@@H](C)C(=O)N[C@@H](C)C(=O)N[C@@H](CC(=O)O)C(=O)N[C@@H](Cc1ccccc1)C(=O)O)[C@H](C)O showed an RI of 2.9%.
Compound CC(=O)N[C@@H](Cc1ccc(N=[N+]=[N-])cc1)C(=O)N[C@H](C(=O)N[C@@H](CC(C)C)C(=O)N[C@@H](CC(=O)O)C(=O)N[C@@H](C)C(=O)N[C@@H](CC(=O)O)C(=O)N[C@@H](Cc1ccccc1)C(=O)O)[C@H](C)O has an RI of 10%.
Work on Ac-FLDADF-OH yielded an RI of 2.5%.

— ChEMBL document CHEMBL1126924, “R2 C-terminal peptide inhibition of mammalian and yeast ribonucleotide reductase” (J Med Chem, 1993)
